From ChEMBL document CHEMBL1148358, “DNA binding to guide the development of tetrahydroindeno[1,2-b]pyrido[4,3,2-de]quinoline derivatives as cytotoxic agents” (J Med Chem, 2004)

Tests used:
[1] = test system: Nucleic Acid; assay: Apparent binding constant with polynucleotide Poly (dAT)2 complex measured by fluorescence assay; assay type: nucleic-acid assay; conditions: in the assay text read “calf thymus DNA” for “polynucleotide Poly (dAT)2 complex”
Procedure, shortened: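 Ethidium displacement by fluorescence: excitation 515 nm, emission read over 550-700 nm, [ethidium]/[DNA] molar ratio 12.6:10, drug 0.01-100 µM in BPE buffer pH 7.1. C50 for ethidium displacement taken from a fitted curve; Kapp = (1.26 µM/C50) × K_ethidium, with K_ethidium = 10⁷ M^-1.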

[2] = test system: Nucleic Acid; assay: Relative DNA binding affinity was determined as difference in melting temperature (delta Tm) with the polynucleotide Poly (dAT)2 complex and alone Poly (dAT)2; assay type: nucleic-acid assay
[3] = test system: PC-3; assay: Cytotoxicity towards human prostate cancer PC 3 cell line was determined; assay type: functional, cell-based
Procedure, shortened: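 PC 3 cells kept in RPMI 1640 with 10% FCS were seeded at 3 × 10⁴ cells/well. After 3 days they were serum-starved for 24 h, then stimulated with 10 ng/mL EGF plus transferrin 50 ng/mL and selenium 50 pg/mL, with compounds added. Growth was read by MTT colorimetry after a further 72 h.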

[4] = test system: Nucleic Acid; assay: Apparent binding constant with calf thymus DNA measured by fluorescence assay

## COc1cc2nc3c(c4c2c(c1OC)N(C(C)=O)CC4)Cc1cc(OCCCN2CCN(C)CC2)ccc1-3
[1]
  K app: 3.58e+06 M⁻¹
[2]
  ΔTm: 3.8 °C
[3]
  IC50: > 1000 nM

## COc1cc2nc3c(c4c2c(c1OC)N(C(=O)CN1CCN(C)CC1)CC4)Cc1cc(OCCCN2CCN(C)CC2)ccc1-3
[1]
  K app: 3.04e+06 M⁻¹
[2]
  ΔTm: 32.5 °C
[3]
  IC50: > 1000 nM

## COc1cc2nc3c(c4c2c(c1OC)N(C(C)=O)CC4)Cc1cc(OCCN)ccc1-3
[1]
  K app: 990000 M⁻¹
[2]
  ΔTm: 7 °C
[3]
  IC50: > 1000 nM

## COc1cc2nc3c(c4c2c(c1OC)NCC4)Cc1ccccc1-3
[1]
  K app: 3100 M⁻¹
[2]
  ΔTm: 0 °C
[3]
  IC50: > 1000 nM

## COc1cc2nc3c(c4c2c(c1OC)NCC4)CCc1cc(O)ccc1-3
[1]
  K app: 1600 M⁻¹
[2]
  ΔTm: 1.1 °C
[3]
  IC50: > 1000 nM

## COc1cc2nc3c(c4c2c(c1OC)NCC4)Cc1cc(OCCN)ccc1-3
[1]
  K app: 5.14e+06 M⁻¹
[2]
  ΔTm: 14.8 °C
[3]
  IC50: > 1000 nM

## COc1cc2nc3c(c4c2c(c1OC)N(C(=O)CN1CCN(C)CC1)CC4)Cc1cc(OCCN)ccc1-3
[1]
  K app: 503000 M⁻¹
[2]
  ΔTm: 19.6 °C
[3]
  IC50: > 1000 nM

## COc1ccc2c(c1)Cc1c-2nc2cc(OC)c(OC)c3c2c1CCN3C(C)=O
[3]
  IC50: > 1000 nM

## COc1cc2nc3c(c4c2c(c1OC)NCC4)Cc1cc(OCCCN2CCN(C)CC2)ccc1-3
[1]
  K app: 301000 M⁻¹
[2]
  ΔTm: 10 °C
[3]
  IC50: 6.5 nM

## COc1cc2nc3c(c4c2c(c1OC)NCC4)Cc1cc(O)ccc1-3
[2]
  ΔTm: 4 °C
[3]
  IC50: > 1000 nM
[4]
  K app: 672000 M⁻¹

## COc1cc2nc3c(c4c2c(c1OC)N(C(C)=O)CC4)Cc1cc(OCCCN)ccc1-3
[2]
  ΔTm: 6 °C
[3]
  IC50: > 1000 nM
[4]
  K app: 293000 M⁻¹

## COc1cc2nc3c(c4c2c(c1OC)N(C(C)=O)CC4)Cc1ccccc1-3
[3]
  IC50: > 1000 nM

## COc1cc2nc3c(c4c2c(c1OC)N(C(=O)CN1CCN(C)CC1)CC4)Cc1cc(OCCCN)ccc1-3
[2]
  ΔTm: 22.5 °C
[3]
  IC50: > 1000 nM
[4]
  K app: 2.78e+06 M⁻¹

## COc1cc2nc3c(c4c2c(c1OC)N(C(C)=O)CC4)Cc1cc(O)ccc1-3
[1]
  K app: 677000 M⁻¹
[2]
  ΔTm: 3.1 °C
[3]
  IC50: > 1000 nM

## COc1cc2nc3c(c4c2c(c1OC)NCC4)Cc1cc(OCCCN)ccc1-3
[1]
  K app: 6.13e+06 M⁻¹
[2]
  ΔTm: 15.8 °C
[3]
  IC50: > 1000 nM

## COc1ccc2c(c1)Cc1c-2nc2cc(OC)c(OC)c3c2c1CCN3
[1]
  K app: 1700 M⁻¹
[2]
  ΔTm: 0 °C
[3]
  IC50: > 1000 nM
